Laboratory results taken from ChEMBL document CHEMBL1146820, “Parallel solid-phase synthesis of disubstituted (5-biphenyltetrazolyl) hydantoins and thiohydantoins targeting the growth hormone secretagogue receptor” (Bioorg Med Chem Lett, 2004).
pIC50: −log10 of the molar value.

biological target: Growth hormone secretagogue receptor type 1 (Homo sapiens, UniProt Q92847); assay: Inhibition of ghrelin binding to Growth hormone secretagogue receptor expressed in BHK cells; assay type: cell-based
Outline: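 Competition binding against ¹²⁵I-ghrelin at the human GHS receptor expressed in BHK cells. Values are displacement of the radiolabelled ghrelin tracer by the test compounds.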

Sequence of Growth hormone secretagogue receptor type 1 (Q92847 whole entry): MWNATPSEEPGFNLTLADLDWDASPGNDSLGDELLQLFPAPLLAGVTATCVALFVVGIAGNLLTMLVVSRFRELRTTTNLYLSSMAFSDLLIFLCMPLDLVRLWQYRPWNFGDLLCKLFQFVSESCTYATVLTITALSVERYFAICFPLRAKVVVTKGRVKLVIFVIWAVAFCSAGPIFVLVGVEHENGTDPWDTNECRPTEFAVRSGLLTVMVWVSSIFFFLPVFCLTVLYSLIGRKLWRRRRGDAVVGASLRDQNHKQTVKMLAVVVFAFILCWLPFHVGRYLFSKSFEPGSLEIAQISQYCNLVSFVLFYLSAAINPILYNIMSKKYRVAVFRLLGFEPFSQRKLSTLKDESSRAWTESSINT

Row | pIC50 | Compound
1 | < 4.00 | CN(C)c1ccc(N2C(=O)[C@H](CCc3ccccc3)N(Cc3ccc(-c4ccccc4-c4nn[nH]n4)cc3)C2=S)cc1
2 | 4.82 | O=C1[C@H](CCc2ccccc2)N(Cc2ccc(-c3ccccc3-c3nn[nH]n3)s2)C(=O)N1CCCN1CCCCC1
3 | 5.96 | O=C1[C@H](CCc2ccccc2)N(Cc2ccc(-c3ccccc3-c3nn[nH]n3)cc2)C(=O)N1CCCN1CCCC1
4 | 4.35 | O=C1[C@H](CCc2ccccc2)N(Cc2ccc(-c3ccccc3-c3nn[nH]n3)cc2)C(=S)N1CCCN1CCOCC1
5 | 5.09 | CN(C)CCCN1C(=O)[C@H](CCc2ccccc2)N(Cc2ccc(-c3ccccc3-c3nn[nH]n3)cc2)C1=S
6 | < 4.00 | NCCCN1C(=O)[C@H](CCc2ccccc2)N(Cc2ccc(-c3ccccc3-c3nn[nH]n3)cc2)C1=O
7 | 6.22 | O=C1[C@H](CCc2ccccc2)N(Cc2ccc(-c3ccccc3-c3nn[nH]n3)cc2)C(=O)N1CCCN1CCCCC1
8 | 5.89 | O=C1[C@H](CCc2ccccc2)N(Cc2cc(-c3ccccc3-c3nn[nH]n3)cs2)C(=O)N1CCCN1CCCCC1
9 | 4.30 | O=C1[C@H](Cc2c[nH]c3ccccc23)N(Cc2ccc(-c3ccccc3-c3nn[nH]n3)cc2)C(=O)N1C1CCNCC1
10 | 5.80 | O=C1[C@H](CCc2ccccc2)N(Cc2ccc(-c3ccccc3-c3nn[nH]n3)cc2F)C(=O)N1CCCN1CCCCC1
11 | 5.40 | CN(C)CCCN1C(=O)[C@H](CCc2ccccc2)N(Cc2ccc(-c3ccccc3-c3nn[nH]n3)cc2)C1=O
12 | < 4.00 | CN(C)C(=O)CCN1C(=O)[C@H](CCc2ccccc2)N(Cc2ccc(-c3ccccc3-c3nn[nH]n3)cc2)C1=O
13 | 4.46 | CN(C)CCCN1C(=O)[C@H](Cc2ccccc2)N(Cc2ccc(-c3ccccc3-c3nn[nH]n3)cc2)C1=S
14 | 4.46 | CN(C)CCCN1C(=O)[C@H](c2ccccc2)N(Cc2ccc(-c3ccccc3-c3nn[nH]n3)cc2)C1=S
